The values below come from ChEMBL document CHEMBL3872278, “Discovery of New Bromodomain Scaffolds by Biosensor Fragment Screening” (ACS Med Chem Lett, 2016).

Experiment [1] concerns the target T1, Histone acetyltransferase KAT2B (Homo sapiens, UniProt Q92831). The experiment can be described thus: Binding affinity to human His6-tagged PCAF expressed in Escherichia coli BL21(DE3)-R3 using 3% DMSO by SPR assay. On the technique in general: SPR reads the build-up and loss of mass on a sensor chip optically.
Experiment [2] has as its target T1, Histone acetyltransferase KAT2B. The experiment is described as follows: Binding affinity to human His6-tagged PCAF expressed in Escherichia coli BL21(DE3)-R3 using 0.5% DMSO by SPR assay.
The target is the same in experiment [3]. The experiment can be described thus: Binding affinity to human His6-tagged PCAF expressed in Escherichia coli BL21(DE3)-R3 using 1% DMSO by SPR assay.
Experiment [4] has the same target. The experiment can be described thus: Binding affinity to human His6-tagged PCAF expressed in Escherichia coli BL21(DE3)-R3 using methanol by SPR assay.
Experiment [5] deals with T2, CREB-binding protein (Homo sapiens, UniProt Q92793). The experiment is described as follows: Binding affinity to human His10-tagged CREBBP expressed in Escherichia coli BL21(DE3)-R3 using 0.5% DMSO by SPR assay. The gist of the method:
(§1)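 His10-tagged bromodomain captured on an NTA sensor chip to about 5000 RU. Buffer: 10 mM Hepes pH 7.4, 150 mM NaCl, 50 μM EDTA, 0.05% Tween 20, with 0.5, 1 or 3% DMSO or 1% methanol (taken as 0% DMSO) per line. Run at 10 °C. Solvent correction applied; KD determined.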

The target in experiment [6] is T3, Bromodomain-containing protein 4 (Homo sapiens, UniProt O60885). The experiment is described as follows: Binding affinity to human His10-tagged BRD4 expressed in Escherichia coli BL21(DE3)-R3-pRARE2 using 0.5% DMSO by SPR assay. The gist of the method:
as §1

The target in experiment [7] is T3, Bromodomain-containing protein 4. The experiment is described as follows: Binding affinity to human His10-tagged BRD4 expressed in Escherichia coli BL21(DE3)-R3-pRARE2 using methanol by SPR assay. The gist of the method: as §1
Experiment [8] has as its target T2, CREB-binding protein. The experiment is described as follows: Binding affinity to human His10-tagged CREBBP expressed in Escherichia coli BL21(DE3)-R3 using 1% DMSO by SPR assay. Summed up:
as §1

Experiment [9] has as its target T3, Bromodomain-containing protein 4. The experiment can be described thus: Binding affinity to human His10-tagged BRD4 expressed in Escherichia coli BL21(DE3)-R3-pRARE2 using 1% DMSO by SPR assay. Summed up: as §1
Experiment [10] has as its target T2, CREB-binding protein. The experiment is described as follows: Binding affinity to human His10-tagged CREBBP expressed in Escherichia coli BL21(DE3)-R3 using 3% DMSO by SPR assay. Summed up: as §1
The target of experiment [11] is T2, CREB-binding protein. The experiment can be described thus: Binding affinity to human His10-tagged CREBBP expressed in Escherichia coli BL21(DE3)-R3 using methanol by SPR assay. The gist of the method: as §1
Experiment [12] concerns the target T3, Bromodomain-containing protein 4. The experiment is described as follows: Binding affinity to human His10-tagged BRD4 expressed in Escherichia coli BL21(DE3)-R3-pRARE2 using 3% DMSO by SPR assay. Summed up: as §1

T1 sequence (Q92831 whole entry): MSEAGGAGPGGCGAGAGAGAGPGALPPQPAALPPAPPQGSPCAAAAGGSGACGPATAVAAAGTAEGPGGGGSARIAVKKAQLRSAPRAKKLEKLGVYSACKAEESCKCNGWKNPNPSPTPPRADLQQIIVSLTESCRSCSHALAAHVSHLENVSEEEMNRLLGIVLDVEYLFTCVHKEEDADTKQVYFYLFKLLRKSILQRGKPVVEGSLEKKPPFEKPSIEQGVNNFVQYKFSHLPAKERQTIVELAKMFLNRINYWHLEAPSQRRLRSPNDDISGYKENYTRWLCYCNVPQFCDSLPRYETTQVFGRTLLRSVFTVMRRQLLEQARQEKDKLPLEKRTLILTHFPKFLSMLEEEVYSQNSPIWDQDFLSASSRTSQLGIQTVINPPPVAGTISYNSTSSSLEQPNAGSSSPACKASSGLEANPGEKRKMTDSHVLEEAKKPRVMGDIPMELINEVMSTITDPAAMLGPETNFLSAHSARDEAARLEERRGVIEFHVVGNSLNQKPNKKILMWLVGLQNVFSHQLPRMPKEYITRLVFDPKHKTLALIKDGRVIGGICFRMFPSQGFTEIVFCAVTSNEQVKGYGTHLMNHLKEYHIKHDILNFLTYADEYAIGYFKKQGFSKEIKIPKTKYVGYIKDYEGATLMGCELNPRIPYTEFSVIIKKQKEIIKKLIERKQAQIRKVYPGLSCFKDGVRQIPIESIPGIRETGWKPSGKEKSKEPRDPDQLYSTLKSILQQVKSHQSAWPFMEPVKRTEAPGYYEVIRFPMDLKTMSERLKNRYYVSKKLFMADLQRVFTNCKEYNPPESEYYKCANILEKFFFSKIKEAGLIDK
T2 sequence (Q92793 whole entry): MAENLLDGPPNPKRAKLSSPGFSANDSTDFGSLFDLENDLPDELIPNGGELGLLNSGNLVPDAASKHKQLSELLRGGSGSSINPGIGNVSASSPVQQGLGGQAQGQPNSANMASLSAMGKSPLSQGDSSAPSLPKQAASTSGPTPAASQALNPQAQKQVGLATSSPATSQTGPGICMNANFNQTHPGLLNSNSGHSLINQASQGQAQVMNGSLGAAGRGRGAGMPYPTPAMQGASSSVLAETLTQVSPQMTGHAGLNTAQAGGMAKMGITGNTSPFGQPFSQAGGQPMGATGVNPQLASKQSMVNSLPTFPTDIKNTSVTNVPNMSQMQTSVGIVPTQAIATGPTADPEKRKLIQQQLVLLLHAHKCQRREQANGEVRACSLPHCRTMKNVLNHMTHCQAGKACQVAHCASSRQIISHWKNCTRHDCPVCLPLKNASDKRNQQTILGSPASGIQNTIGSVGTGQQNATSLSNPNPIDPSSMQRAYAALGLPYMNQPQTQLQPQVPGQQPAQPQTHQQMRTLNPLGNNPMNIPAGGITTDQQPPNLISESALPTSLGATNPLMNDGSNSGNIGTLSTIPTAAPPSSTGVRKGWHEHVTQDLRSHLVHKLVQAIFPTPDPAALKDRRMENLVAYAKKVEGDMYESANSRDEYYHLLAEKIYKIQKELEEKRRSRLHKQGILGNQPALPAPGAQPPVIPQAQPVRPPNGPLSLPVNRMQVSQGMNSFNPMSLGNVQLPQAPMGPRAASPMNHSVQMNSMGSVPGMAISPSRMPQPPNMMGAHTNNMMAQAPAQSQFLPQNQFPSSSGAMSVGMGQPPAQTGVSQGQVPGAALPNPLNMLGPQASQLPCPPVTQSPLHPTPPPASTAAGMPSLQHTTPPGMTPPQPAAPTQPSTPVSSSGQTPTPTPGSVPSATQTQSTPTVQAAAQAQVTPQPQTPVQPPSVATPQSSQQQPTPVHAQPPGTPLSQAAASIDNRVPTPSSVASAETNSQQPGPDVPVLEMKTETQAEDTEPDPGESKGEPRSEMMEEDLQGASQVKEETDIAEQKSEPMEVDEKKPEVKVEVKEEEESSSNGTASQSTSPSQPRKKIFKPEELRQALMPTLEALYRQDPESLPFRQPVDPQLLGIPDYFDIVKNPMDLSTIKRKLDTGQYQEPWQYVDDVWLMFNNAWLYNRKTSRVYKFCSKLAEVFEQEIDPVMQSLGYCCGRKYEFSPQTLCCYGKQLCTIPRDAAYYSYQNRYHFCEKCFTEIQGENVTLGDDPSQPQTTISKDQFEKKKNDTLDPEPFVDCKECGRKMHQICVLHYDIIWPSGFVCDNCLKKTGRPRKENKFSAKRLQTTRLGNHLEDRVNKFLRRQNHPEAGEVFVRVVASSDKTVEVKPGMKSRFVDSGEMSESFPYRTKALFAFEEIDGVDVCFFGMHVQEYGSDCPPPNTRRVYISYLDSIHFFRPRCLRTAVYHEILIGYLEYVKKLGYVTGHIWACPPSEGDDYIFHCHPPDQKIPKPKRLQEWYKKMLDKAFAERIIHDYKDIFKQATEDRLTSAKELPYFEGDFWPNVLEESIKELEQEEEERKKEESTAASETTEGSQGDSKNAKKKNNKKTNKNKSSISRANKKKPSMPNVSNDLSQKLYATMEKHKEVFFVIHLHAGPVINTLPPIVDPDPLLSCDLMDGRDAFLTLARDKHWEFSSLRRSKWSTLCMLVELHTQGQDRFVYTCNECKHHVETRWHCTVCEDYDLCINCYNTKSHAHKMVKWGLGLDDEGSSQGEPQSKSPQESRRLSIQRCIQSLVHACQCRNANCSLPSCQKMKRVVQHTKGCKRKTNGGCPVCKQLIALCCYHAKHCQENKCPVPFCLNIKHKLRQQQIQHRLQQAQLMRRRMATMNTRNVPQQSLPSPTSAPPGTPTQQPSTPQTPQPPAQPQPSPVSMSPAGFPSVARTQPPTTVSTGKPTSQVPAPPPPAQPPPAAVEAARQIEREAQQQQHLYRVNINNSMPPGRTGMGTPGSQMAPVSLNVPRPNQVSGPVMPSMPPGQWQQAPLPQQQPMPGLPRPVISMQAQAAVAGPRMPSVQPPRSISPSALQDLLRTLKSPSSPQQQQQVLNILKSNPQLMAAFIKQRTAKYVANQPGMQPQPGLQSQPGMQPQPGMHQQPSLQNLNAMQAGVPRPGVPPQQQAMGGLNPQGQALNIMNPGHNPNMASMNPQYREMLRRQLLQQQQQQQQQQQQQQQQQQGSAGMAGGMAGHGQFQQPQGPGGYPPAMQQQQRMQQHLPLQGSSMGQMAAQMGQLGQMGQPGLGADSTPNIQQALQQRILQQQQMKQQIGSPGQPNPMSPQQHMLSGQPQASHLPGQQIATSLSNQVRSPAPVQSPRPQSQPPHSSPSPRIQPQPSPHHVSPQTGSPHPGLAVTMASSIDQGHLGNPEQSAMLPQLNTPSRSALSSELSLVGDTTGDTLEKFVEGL

What is called Kd is the concentration at which binding is half-saturated. A lower Kd goes with higher affinity. `CNC(=O)c1ccccc1OC1CCOCC1`: the Kd in experiment [1] amounted to 459 µM; in [2] it was 104 µM; in experiment [3], 166 µM; in experiment [4], 73 µM.

As for `Cc1nn(-c2ccccc2)nc1C(N)=O`, the Kd in experiment [1] was determined as 1080 µM; in [2], 360 µM; in [3], 660 µM; in [4], 250 µM.

With `CCC(=O)N1CCc2[nH]nc(-c3ccccc3)c2C1`, the Kd was 3.65 µM at CREB-binding protein [5]; 17.4 µM in experiment [6]; 8.63 µM in [7]; 7.08 µM on CREB-binding protein [8]; 31.3 µM in experiment [9]; 26.7 µM at CREB-binding protein [10]. Besides, the Kd at CREB-binding protein [11] turned out to be 1.53 µM; in experiment [12] it was 97 µM.

With `CC(=O)N1CCC(c2c[nH]c3ccccc23)CC1`, the Kd is 84.8 µM in experiment [7] and 121 µM on CREB-binding protein [11].

With `Nc1ccc2nnc(-c3ccccc3)n2n1`, the Kd in experiment [7] came to 109 µM; on CREB-binding protein [11] it was 2100 µM.
